# In paper PMC8811894 (ACS Omega, 2022):
# Where two headings read alike, the source gives them in different places.
# Tests used:
# [1] = system: A375 human skin epithelial malignant melanoma cells; assay: MTT cell toxicity assay; type: cell-based; details: read-out: cancer cell growth inhibition, GI50
# Procedure, shortened: (§1)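 Cells were seeded at 5 × 10^3/well in medium with 10% FBS and kept at 37 °C, 5% CO2. Media: DMEM for A549 and A375; EMEM for DU145; F-12K for PC-3; McCoy's 5a for HCT-116 and SK-OV-3; RPMI-1640 + insulin 0.2 Units/mL for T-47D. Test compound came from DMSO stocks, with tubercidin as positive control. MTT at 0.5 mg/mL final was added for 2–3 h at 37 °C, then absorbance read at 570 nm. Three repeats; GI50 from sigmoidal fit.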
# [2] = system: T-47D human breast carcinoma cells; assay: Click-iT-EdU Alexa Fluor 488 cell proliferation assay; type: cell-based; details: for GI50: 72 h, read-out: DNA synthesis inhibition, GI50; for times more potent than PrTPP: Click-iT-EdU test
# Procedure, shortened: (§2)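 Cells were seeded at 800/well in medium with 10% FBS under 5% CO2. HCT-116 grew in McCoy's 5a and T-47D in RPMI-1640 + insulin 0.2 Units/mL. Test compound came from DMSO stocks, with tubercidin as positive control. After 72 h, EdU was added for 2.5 h at 37 °C. Cells were fixed in 4% paraformaldehyde (30 min, RT) and stained with Hoechst 33342. Click-iT Alexa Fluor 488 reaction ran 1 h at RT in the dark. Plates were read by high-content imaging; value from sigmoidal fit.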
# [3] = system: DU145 human prostate epithelial carcinoma cells; assay: MTT cell toxicity assay; type: cell-based; details: read-out: cancer cell growth inhibition, GI50
# Procedure, shortened: as §1
# [4] = system: SK-OV-3 human ovary ascites epithelial adenocarcinoma cells; assay: MTT cell toxicity assay; type: cell-based; details: read-out: cancer cell growth inhibition, GI50
# Procedure, shortened: as §1
# [5] = system: PC-3 human prostate epithelial adenocarcinoma grade IV cells; assay: MTT cell toxicity assay; type: cell-based; details: 72 h, read-out: cancer cell growth inhibition, GI50
# Procedure, shortened: as §1
# [6] = system: A549 human lung epithelial carcinoma cells; assay: MTT cell toxicity assay; type: cell-based; details: read-out: cancer cell growth inhibition, GI50
# Procedure, shortened: as §1
# [7] = system: T-47D human breast carcinoma cells; assay: MTT cell toxicity assay; type: cell-based; details: for GI50: 72 h, read-out: cancer cell growth inhibition, GI50; for times more potent than PrTPP: MTT test
# Procedure, shortened: as §1
# [8] = system: HCT-116 human colon epithelial colorectal carcinoma cells; assay: Click-iT-EdU Alexa Fluor 488 cell proliferation assay; type: cell-based; details: read-out: DNA synthesis inhibition, GI50
# Procedure, shortened: as §2
# [9] = system: HCT-116 human colon epithelial colorectal carcinoma cells; assay: MTT cell toxicity assay; type: cell-based; details: read-out: cancer cell growth inhibition, GI50
# Procedure, shortened: as §1
# [10] = system: Caco-2 colon adenocarcinoma cells; details: read-out: IC50, growth suppression; 24 h treatment; ref [9]; cited from earlier work
# [11] = system: panel of 60 human cancer cell lines; assay: NCI60 screen, SRB assay, panel mean; type: cell-based; details: for NCI60 screen mean GI, %: single-dose inhibition of cell growth at 10 μM; for GI50: Homo sapiens, read-out: NCI60 screen mean GI50
# Procedure, shortened: (§3)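 Tested on the 60-line human cancer panel by sulforhodamine B assay. The dye binds cell protein under mildly acidic conditions and is extracted with basic medium; bound dye is taken as a proxy for cell mass. A single-dose test at 10 μM gives % growth inhibition; a five-dose test gives GI50.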
# MDA-MB-435 = assay: NCI60 SRB screen; type: cell-based; details: Homo sapiens, MDA-MB-435, read-out: growth inhibition
# Procedure, shortened: as §3
# A498 = assay: NCI60 SRB screen; type: cell-based; details: Homo sapiens, A498, read-out: growth inhibition
# Procedure, shortened: as §3
# sea urchin embryos = assay: Phenotypic sea urchin embryo assay; type: in vivo, Paracentrotus lividus
# [12] = system: MCF-7 human breast carcinoma cells; details: ref [30]; cited from earlier work
# [13] = system: panel of 60 human cancer cell lines; details: read-out: NCI60 screen mean GI50; SRB assay; ref NCI60 screen data, NSC 115712; cited from earlier work
# SK-MEL-5 = assay: NCI60 SRB screen; type: cell-based, human; details: NCI60 single dose, SK-MEL-5 melanoma
# Procedure, shortened: as §3
# MDA-MB-468 = assay: NCI60 SRB screen; type: cell-based, human; details: NCI60 single dose, MDA-MB-468 breast cancer
# Procedure, shortened: as §3
Compound,"GI50 ([1]; Homo sapiens, A-375, 72 h) [nM]","GI50 ([2]; Homo sapiens, T47D) [nM]","GI50 ([3]; Homo sapiens, DU-145, 72 h) [nM]","GI50 ([4]; Homo sapiens, SK-OV-3, 72 h) [nM]",GI50 ([5]; Homo sapiens) [nM],"GI50 ([6]; Homo sapiens, A549, 72 h) [nM]","GI50 ([7]; Homo sapiens, T47D) [nM]","GI50 ([8]; Homo sapiens, HCT-116, 72 h) [nM]","GI50 ([9]; Homo sapiens, HCT-116, 72 h) [nM]","NCI60 screen mean GI, % [11] [%]",other results
"C=CCc1cc(OC)c2c(c1OC)OCO2 [1a, Apiol]",> 250000,> 250000,> 250000,> 250000,> 250000,> 250000,70700 ± 9900,> 250000,> 250000,,
"C=CCc1cc(OC)c2c(c1)OCO2 [1c, myristicin]",> 250000,> 250000,> 250000,> 250000,> 250000,> 250000,113000 ± 12400,> 250000,> 250000,,IC50 [10]: 760000 nM
"COc1cc(CCCO)c(OC)c2c1OCO2 [4a, 3-(4,7-Dimethoxy-1,3-benzodioxol-5-yl)propan-1-ol]",> 250000,> 250000,> 250000,> 250000,> 250000,> 250000,> 250000,> 250000,> 250000,0,
"COc1c(CCCO)cc2c(c1OC)OCO2 [4b, 3-(6,7-Dimethoxy-1,3-benzodioxol-5-yl)propan-1-ol]",> 250000,> 250000,> 250000,> 250000,> 250000,> 250000,> 250000,> 250000,> 250000,0,
"COc1cc(CCCO)cc2c1OCO2 [4c, 3-(7-Methoxy-1,3-benzodioxol-5-yl)propan-1-ol]",> 250000,> 250000,> 250000,> 250000,> 250000,> 250000,> 250000,> 250000,> 250000,0,
"COc1cc(CCCO)c(OC)c(OC)c1OC [4d, 3-(2,3,4,5-Tetramethoxyphenyl)propan-1-ol]",> 250000,> 250000,> 250000,> 250000,> 250000,> 250000,> 250000,> 250000,> 250000,0,
"COc1cc(CCC[P+](c2ccccc2)(c2ccccc2)c2ccccc2)c(OC)c2c1OCO2.[I-] [7a, [3-(4,7-Dimethoxy-1,3-benzodioxol-5-yl)propyl](triphenyl)phosphonium Iodide]",627 ± 85,104 ± 7,2860 ± 400,2420 ± 430,552 ± 30,3000 ± 210,89 ± 8,367 ± 50,263 ± 33,,times more potent than PrTPP ([2]; T-47D): 33.2 times; times more potent than PrTPP ([7]; T-47D): 26.9 times; GI50 [11]: 1660 nM
"COc1c(CCC[P+](c2ccccc2)(c2ccccc2)c2ccccc2)cc2c(c1OC)OCO2.[I-] [7b, [3-(6,7-Dimethoxy-1,3-benzodioxol-5-yl)propyl](triphenyl)phosphonium Iodide]",491 ± 19,118 ± 7,3260 ± 360,6620 ± 130,555 ± 49,4640 ± 370,107 ± 4,405 ± 36,229 ± 27,,times more potent than PrTPP ([2]; T-47D): 29.2 times; times more potent than PrTPP ([7]; T-47D): 22.3 times; GI50 [11]: 1580 nM
"COc1cc(CCC[P+](c2ccccc2)(c2ccccc2)c2ccccc2)c(OC)c(OC)c1OC.[I-] [7d, [3-(2,3,4,5-Tetramethoxyphenyl)propyl](triphenyl)phosphonium Iodide]",2350 ± 240,613 ± 25,8130 ± 150,21600 ± 1530,3880 ± 550,17900 ± 360,500 ± 70,681 ± 90,218 ± 24,32.9,times more potent than PrTPP ([2]; T-47D): 5.6 times; times more potent than PrTPP ([7]; T-47D): 4.8 times; inhibition at 10 µM (MDA-MB-435): ~100%; inhibition at 10 µM (A498): ~100%
"COc1cc(OCCCCCC[P+](c2ccccc2)(c2ccccc2)c2ccccc2)c(OC)c2c1OCO2.[Br-] [compound 11, {6-[(4,7-Dimethoxy-2H-1,3-benzodioxol-5-yl)oxy]hexyl}(triphenyl)phosphonium Bromide]",1930 ± 77,606 ± 60,20800 ± 1300,24600 ± 2000,258 ± 26,463 ± 42,421 ± 13,2830 ± 370,1950 ± 210,,effect on sea urchin embryo development (in words) (sea urchin embryos; in vivo): moderate antiproliferative effect on the sea urchin embryos
"COc1cc(COC(=O)CCCCC[P+](c2ccccc2)(c2ccccc2)c2ccccc2)c(OC)c2c1OCO2.[Br-] [compound 16, {6-[(4,7-Dimethoxy-2H-1,3-benzodioxol-5-yl)methoxy]-6-oxohexyl}(triphenyl)phosphonium Bromide]",3430 ± 80,,14100 ± 370,10200 ± 190,4180 ± 130,18500 ± 670,430 ± 880,,1070 ± 20,49.2,number of cancer cell lines with 80–100% growth inhibition ([11]; NCI60 single dose 10 μM): nine
"COc1cc(CNC(=O)CCCCC[P+](c2ccccc2)(c2ccccc2)c2ccccc2)c(OC)c2c1OCO2.[Br-] [compound 17, (6-{[(4,7-Dimethoxy-2H-1,3-benzodioxol-5-yl)methyl]amino}-6-oxohexyl)(triphenyl)phosphonium Bromide]",2780 ± 170,,11300 ± 750,18900 ± 2860,2150 ± 40,9960 ± 220,256 ± 80,,1050 ± 10,35.8,number of cancer cell lines with 80–100% growth inhibition ([11]; NCI60 single dose 10 μM): three
CCCCCCCCCCCC[P+](c1ccccc1)(c1ccccc1)c1ccccc1 [dodecyl-TPP],,,,,,,,,,,concentration exhibiting cytotoxicity [12]: 250 nM
"Nc1ncnc2c1ccn2[C@@H]1O[C@H](CO)[C@@H](O)[C@H]1O [tubercidin, Tubercidin, reference compound]",43 ± 4,44 ± 6,256 ± 90,131 ± 2,76 ± 1,44 ± 3,13 ± 1,30.7 ± 2,80 ± 4,,GI50 [13]: 331 nM
"[3-(7-Methoxy-1,3-benzodioxol-5-yl)propyl](trimethyl)phosphonium Iodide [7c]",,,,,,,,,,63.9,"GI50 ([1]; A375, MTT assay, 72 h): 1080 ± 60 nM; times more potent than PrTPP ([2]; T-47D): 138 times; GI50 ([2]; T-47D, Click-iT-EdU): 25 ± 2 nM; GI50 ([3]; DU145, MTT assay, 72 h): 5120 ± 660 nM; GI50 ([4]; SK-OV-3, MTT assay, 72 h): 11000 ± 1400 nM; effect at 10 μM (in words) (SK-MEL-5): lethal effect; GI50 ([5]; PC-3, MTT assay): 410 ± 40 nM; GI50 ([6]; A549, MTT assay, 72 h): 12200 ± 610 nM; times more potent than PrTPP ([7]; T-47D): 239 times; GI50 ([7]; T-47D, MTT assay): 10 ± 0.5 nM; GI50 ([8]; HCT-116, Click-iT-EdU, 72 h): 220 ± 30 nM; cleavage alteration, EC (sea urchin embryos; effective threshold concentration, fertilized eggs exposed): >4 µM; effect at 10 μM (in words) (MDA-MB-468): lethal effect; GI50 ([9]; HCT-116, MTT assay, 72 h): 331 ± 39 nM; number of cancer cell lines with growth inhibited by more than 80% ([11]; NCI60 single dose 10 μM): 18"
